Experimental data: ChEMBL document CHEMBL1146009, “Synthesis and cytotoxic activity of polyamine analogues of camptothecin” (J Med Chem, 2006)
pIC50: −log10 of the molar value. Blank lines part the entries; values can stand above or below the compound they belong to.

How the values were obtained:
[1] = tested on: NCI-H460; test: Inhibition of human H460 cell growth; type: functional, cell-based
Method in brief: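 H460 cells grown in RPMI-1640 with 10% FCS, seeded in duplicate in log phase. Drug from DMSO stock added 24 h after seeding for 1 h exposure. Cells counted 72 h later by Coulter counter. IC50 is the concentration giving 50% growth decrease versus untreated control; mean ± SD of at least three experiments.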

[2] = tested on: Mus musculus; test: Toxicity in nude athymic mouse at 15 mg/kg, po; type: organism-based; design: dose 15 mg/kg, route oral; conditions: in vivo
Method in brief: (§1)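 Nude athymic mice bearing MKN-28 human gastric carcinoma xenografts, from tumor fragments inoculated on both flanks at day 0. Oral treatment started when tumors were just palpable (day 3-4). Body weight loss (%) and toxicity were recorded per dose group, with toxicity given as a count over 4 mice.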

[3] = tested on: Mus musculus; test: Toxicity in nude athymic mouse at 9 mg/kg, po; type: organism-based; design: dose 9 mg/kg, route oral; conditions: in vivo; method in brief: as §1
[4] = tested on: MKN-28; test: Antitumor activity against human MKN28 cell line xenografted in nude athymic mouse at 5 mg/kg, po measured as log10 of cell kill to reach 1000 mm3 tumor volume; type: functional
[5] = tested on: MKN-28; test: Antitumor activity against human MKN28 cell line xenografted in nude athymic mouse at 5 mg/kg, po measured as tumor volume inhibition relative to control; type: functional
Method in brief: (§2)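 MKN-28 human gastric carcinoma tumor fragments inoculated on both flanks of nude athymic mice at day 0. Oral dosing began when tumors were just palpable (day 3-4). Read-out was tumor volume inhibition (%) of treated over control animals, 20 days after the last treatment. Groups of 4 mice.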

[6] = tested on: MKN-28; test: Antitumor activity against human MKN28 cell line xenografted in nude athymic mouse at 15 mg/kg, po measured as body weight loss; type: functional; method in brief: as §1
[7] = tested on: Mus musculus; test: Toxicity in nude athymic mouse at 5 mg/kg, po; type: organism-based; design: dose 5 mg/kg, route oral; conditions: in vivo; method in brief: as §1
[8] = tested on: MKN-28; test: Antitumor activity against human MKN28 cell line xenografted in nude athymic mouse at 15 mg/kg, po measured as tumor volume inhibition relative to control; type: functional; method in brief: as §2
[9] = tested on: MKN-28; test: Antitumor activity against human MKN28 cell line xenografted in nude athymic mouse at 9 mg/kg, po measured as log10 of cell kill to reach 1000 mm3 tumor volume; type: functional
[10] = tested on: MKN-28; test: Antitumor activity against human MKN28 cell line xenografted in nude athymic mouse at 9 mg/kg, po measured as body weight loss; type: functional; method in brief: as §1
[11] = tested on: MKN-28; test: Antitumor activity against human MKN28 cell line xenografted in nude athymic mouse at 5 mg/kg, po measured as body weight loss; type: functional; method in brief: as §1
[12] = tested on: MKN-28; test: Antitumor activity against human MKN28 cell line xenografted in nude athymic mouse at 15 mg/kg, po measured as log10 of cell kill to reach 1000 mm3 tumor volume; type: functional
[13] = tested on: MKN-28; test: Antitumor activity against human MKN28 cell line xenografted in nude athymic mouse at 9 mg/kg, po measured as tumor volume inhibition relative to control; type: functional; method in brief: as §2
[14] = tested on: Mus musculus; test: Toxicity in nude athymic mouse at 1 mg/kg, po; type: organism-based; design: dose 1 mg/kg, route oral; conditions: in vivo
[15] = tested on: Mus musculus; test: Toxicity in nude athymic mouse at 4 mg/kg, po; type: organism-based; design: dose 4 mg/kg, route oral; conditions: in vivo
[16] = tested on: MKN-28; test: Antitumor activity against human MKN28 cell line xenografted in nude athymic mouse at 1 mg/kg, po measured as body weight loss; type: functional
[17] = tested on: MKN-28; test: Antitumor activity against human MKN28 cell line xenografted in nude athymic mouse at 2 mg/kg, po measured as tumor volume inhibition relative to control; type: functional
Method in brief: (§3)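 Tumour fragments implanted on both flanks of nude athymic mice at day 0. Dosing iv or po started when tumours were just palpable (day 3-4). Tumour volume inhibition (%) is treated over control, 20 days after last treatment.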

[18] = tested on: MKN-28; test: Antitumor activity against human MKN28 cell line xenografted in nude athymic mouse at 2 mg/kg, po measured as log10 of cell kill to reach 1000 mm3 tumor volume; type: functional
[19] = tested on: MKN-28; test: Antitumor activity against human MKN28 cell line xenografted in nude athymic mouse at 4 mg/kg, po measured as tumor volume inhibition relative to control; type: functional; method in brief: as §3
[20] = tested on: MKN-28; test: Antitumor activity against human MKN28 cell line xenografted in nude athymic mouse at 4 mg/kg, po measured as log10 of cell kill to reach 1000 mm3 tumor volume; type: functional
[21] = tested on: MKN-28; test: Antitumor activity against human MKN28 cell line xenografted in nude athymic mouse at 2 mg/kg, po measured as body weight loss; type: functional
[22] = tested on: MKN-28; test: Antitumor activity against human MKN28 cell line xenografted in nude athymic mouse at 1 mg/kg, po measured as log10 of cell kill to reach 1000 mm3 tumor volume; type: functional
[23] = tested on: Mus musculus; test: Toxicity in nude athymic mouse at 2 mg/kg, po; type: organism-based; design: dose 2 mg/kg, route oral; conditions: in vivo
[24] = tested on: MKN-28; test: Antitumor activity against human MKN28 cell line xenografted in nude athymic mouse at 4 mg/kg, po measured as body weight loss; type: functional
[25] = tested on: MKN-28; test: Antitumor activity against human MKN28 cell line xenografted in nude athymic mouse at 1 mg/kg, po measured as tumor volume inhibition relative to control; type: functional; method in brief: as §3
[26] = target: T1, DNA topoisomerase 1 (Homo sapiens) (UniProt P11387); test: Activity against human Top1-mediated DNA cleavage after 10 mins; type: functional
T1 sequence (whole entry): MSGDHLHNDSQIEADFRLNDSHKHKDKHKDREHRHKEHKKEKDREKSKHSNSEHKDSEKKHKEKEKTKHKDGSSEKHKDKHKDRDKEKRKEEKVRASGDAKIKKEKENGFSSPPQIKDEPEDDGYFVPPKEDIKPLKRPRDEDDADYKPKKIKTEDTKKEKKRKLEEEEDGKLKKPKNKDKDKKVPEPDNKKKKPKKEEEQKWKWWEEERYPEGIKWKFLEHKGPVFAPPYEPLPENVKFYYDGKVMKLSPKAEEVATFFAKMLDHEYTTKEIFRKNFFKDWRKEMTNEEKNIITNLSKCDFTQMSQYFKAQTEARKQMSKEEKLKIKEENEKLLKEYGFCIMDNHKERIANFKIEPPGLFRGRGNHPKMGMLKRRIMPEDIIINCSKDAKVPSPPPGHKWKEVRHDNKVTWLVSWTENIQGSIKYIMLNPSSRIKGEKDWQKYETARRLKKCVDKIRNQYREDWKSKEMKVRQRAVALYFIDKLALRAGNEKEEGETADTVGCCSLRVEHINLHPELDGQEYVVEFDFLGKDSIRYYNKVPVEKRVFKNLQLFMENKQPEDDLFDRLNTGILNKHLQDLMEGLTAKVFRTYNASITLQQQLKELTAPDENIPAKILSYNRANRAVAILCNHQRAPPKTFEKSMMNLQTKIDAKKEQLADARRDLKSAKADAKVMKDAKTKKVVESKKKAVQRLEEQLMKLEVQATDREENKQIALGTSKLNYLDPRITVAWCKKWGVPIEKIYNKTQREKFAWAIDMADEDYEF
Method in brief: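 Purified full-length human recombinant top1 from GST-tagged yeast expression (640 ng per reaction), 3′-end-labelled 751-bp SV40 DNA fragment, pH 7.6 Tris buffer with 150 mM KCl, 5 mM MgCl2. 30 min at 37 °C, then 0.6 M NaCl added to reverse cleavage. Cleavage bands on denaturing gel quantified by phosphorimaging as cleaved/uncleaved radioactivity ratio, relative to 30 min level (100%).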

[27] = tested on: Mus musculus; test: Toxicity in nude athymic mouse at 4 mg/kg, iv; type: organism-based; design: dose 4 mg/kg, route intravenous; conditions: in vivo
[28] = tested on: Mus musculus; test: Toxicity in nude athymic mouse at 1 mg/kg, iv; type: organism-based; design: dose 1 mg/kg, route intravenous; conditions: in vivo

Structure (SMILES): CC[C@@]1(O)C(=O)OCc2c1cc1n(c2=O)Cc2c-1nc1ccccc1c2/C=N\OCCN(CCCCN(CCCNC(=O)OC(C)(C)C)C(=O)OC(C)(C)C)C(=O)OC(C)(C)C
pIC50 [1]: 5.97

Structure (SMILES): CC[C@@]1(O)C(=O)OCc2c1cc1n(c2=O)Cc2cc3c(CN(C)C)c(O)ccc3nc2-1 [TOPOTECAN]
Activity [2]: Non-toxic
Activity [3]: Non-toxic
Activity [4]: 1.3
inhibition in vivo at 5 mg/kg [5]: 80%
Activity [6]: 8%
Activity [7]: Non-toxic
inhibition in vivo at 15 mg/kg [8]: 98%
Activity [9]: 1.7
Activity [10]: 0%
Activity [11]: 0%
Activity [12]: 2.1
inhibition in vivo at 9 mg/kg [13]: 91%

Structure (SMILES): CC[C@@]1(O)C(=O)OCc2c1cc1n(c2=O)Cc2c-1nc1ccccc1c2/C=N\OCCCN
pIC50 [1]: 5.75

Structure (SMILES): CC[C@@]1(O)C(=O)OCc2c1cc1n(c2=O)Cc2c-1nc1ccccc1c2/C=N\OCCN(CCCCNC(=O)OC(C)(C)C)C(=O)OC(C)(C)C
pIC50 [1]: 5.94

Structure (SMILES): CC[C@@]1(O)C(=O)OCc2c1cc1n(c2=O)Cc2c-1nc1ccccc1c2CNCCCN(CCCCN(CCCNC(=O)OC(C)(C)C)C(=O)OC(C)(C)C)C(=O)OC(C)(C)C
pIC50 [1]: 5.85

Structure (SMILES): CC[C@@]1(O)C(=O)OCc2c1cc1n(c2=O)Cc2c-1nc1ccccc1c2/C=N\OCCCNC(=O)OC(C)(C)C
pIC50 [1]: 6.52

Structure (SMILES): CC[C@@]1(O)C(=O)OCc2c1cc1n(c2=O)Cc2c-1nc1ccccc1c2/C=N/CCCN(CCCCN(CCCNC(=O)OC(C)(C)C)C(=O)OC(C)(C)C)C(=O)OC(C)(C)C
Activity [14]: Non-toxic
pIC50 [1]: 7.54
Activity [15]: Non-toxic
Activity [16]: 5%
inhibition in vivo at 2 mg/kg [17]: 62%
Activity [18]: 0.5
inhibition in vivo at 4 mg/kg [19]: 72%
Activity [20]: 1
Activity [21]: 1%
Activity [22]: 0.1
Activity [23]: Non-toxic
Activity [24]: 7%
inhibition in vivo at 1 mg/kg [25]: 28%

Structure (SMILES): CC[C@@]1(O)C(=O)OCc2c1cc1n(c2=O)Cc2c-1nc1ccccc1c2/C=N\OCCNCCCCN
pIC50 [1]: 5.94
Activity [26]: 60%

pIC50 [1]: 7.10
Structure (SMILES): CCc1c2c(nc3ccc(O)cc13)-c1cc3c(c(=O)n1C2)COC(=O)[C@]3(O)CC [7-ETHYL-10-HYDROXYCAMPTOTHECIN]

Structure (SMILES): CC[C@@]1(O)C(=O)OCc2c1cc1n(c2=O)Cc2c-1nc1ccccc1c2/C=N/CCCN(CCCCNC(=O)OC(C)(C)C)C(=O)OC(C)(C)C
pIC50 [1]: 7.82
Activity [27]: Non-toxic
Activity [28]: Non-toxic

Structure (SMILES): CC[C@@]1(O)C(=O)OCc2c1cc1n(c2=O)Cc2c-1nc1ccccc1c2/C=N\OCCNCCCCNCCCN
pIC50 [1]: 5.97
Activity [26]: 60%

Structure (SMILES): CC[C@@]1(O)C(=O)OCc2c1cc1n(c2=O)Cc2c-1nc1ccccc1c2/C=N\OCCNC(=O)OC(C)(C)C
pIC50 [1]: 7.08

Structure (SMILES): CC[C@@]1(O)C(=O)OCc2c1cc1n(c2=O)Cc2c-1nc1ccccc1c2CNCCCNCCCCNCCCN
pIC50 [1]: 5.84
Activity [26]: 60%

Structure (SMILES): CC[C@@]1(O)C(=O)OCc2c1cc1n(c2=O)Cc2c-1nc1ccccc1c2CN(CCCN(CCCCN(CCCNC(=O)OC(C)(C)C)C(=O)OC(C)(C)C)C(=O)OC(C)(C)C)C(=O)OC(C)(C)C
pIC50 [1]: 5.49
